mHtt clearance – clearance of mutant huntingtin inclusions, primary screen, imaging, HeLa Exon1htt(103Q)mCFP, confocal imaging; inhibition, % at 1.5 µM; 0.42% of 47,000 active; AID 853, 2007; aggregate imaging; zero = plate's median compound well;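 active means inhibition of aggregate fluorescence above about 70%, also judged a hit by eye on the cell image, limit read from the data, passing the limit was not always enough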;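 further: cells exposed to compound for three days before fixation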
M1 antag – antagonists of rat M1 muscarinic receptor; Muscarinic acetylcholine receptor M1 (Rattus norvegicus), P08482; CHO-M1 cells, Fluo-4 calcium, ACh EC80 antagonist mode; stronger effect = lower value; B-score at 10 µM; 3.4% of 64,000 active; AID 628, 2007;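 active means calcium fluorescence response, raw or row-and-column corrected B-score, differing from the plate sample mean either way at a set confidence level, mostly lower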
AP complement – alternative complement pathway inhibitors, primary screen, biochemical, ELISA, human serum, orthogonally pooled compounds; 0.08% of 62,000 active; LPS-coated ELISA, C3 deposition; tested in compound mixtures; inhibition, % at 5 µM;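 active means inhibition above 30% in each of the two pooled mixtures holding the compound, so the lower value exceeds 30%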
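Test system – human serum alternative complement pathway, C3 deposition on LPS-coated wells · Buffer or medium – diluted human serum in Mg2+-EGTA GVB++ · Compound dosing – 5 µM each compound, pools of ten, 50 µM per pool · Schedule – 1 h serum-compound exposure at 37 °C · Measured by – Anti-C3 ELISA, OD 450 nm · Read-out basis – percent inhibition of C3 deposition onto LPS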
D1 mod – D1 CRE-luciferase signal change, two-sided – cell-based, HEK293 D1, dopamine EC30, D1 allosteric modulator project, primary screen; D(1A) dopamine receptor (Homo sapiens), P21728; AID 641, 2007; B-score at 10 µM; dopamine EC30 potentiation; actives deviate in either direction; 5.9% of 58,000 active;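 active means luminescence count or its row- and column-corrected plate score outside the 99.7% band of the plate's sample wells, on either side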
Target sequence (P21728 whole entry, looked up): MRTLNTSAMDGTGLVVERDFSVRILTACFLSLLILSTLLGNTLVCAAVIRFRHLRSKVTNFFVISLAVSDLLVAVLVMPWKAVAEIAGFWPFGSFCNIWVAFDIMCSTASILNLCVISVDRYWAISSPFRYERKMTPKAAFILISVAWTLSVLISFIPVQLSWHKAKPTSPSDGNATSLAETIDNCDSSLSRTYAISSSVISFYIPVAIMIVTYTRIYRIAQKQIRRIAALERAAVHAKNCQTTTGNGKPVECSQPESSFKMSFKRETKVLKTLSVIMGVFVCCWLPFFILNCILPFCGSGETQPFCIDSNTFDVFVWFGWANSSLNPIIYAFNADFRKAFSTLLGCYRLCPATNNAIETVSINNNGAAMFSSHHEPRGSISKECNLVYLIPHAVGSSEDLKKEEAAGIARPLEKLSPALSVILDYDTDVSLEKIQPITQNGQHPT
M1 agonist – M1 muscarinic receptor agonists, primary screen, CHO-M1 cells, Fluo-4 calcium, agonist mode | Muscarinic acetylcholine receptor M1 | Fluo-4 calcium fluorescence; stronger effect = higher value | B-score at 10 µM | 3% of 64,000 active | AID 626, 2007;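 active means fluorescence rise, raw or as B-score row- and column-corrected plate score, outside the 99.7% band of its plate's samples, either direction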
M1 antag confirm – rat M1 muscarinic receptor antagonists, confirmation, CHO cells, Fluo-4 calcium, duplicate; ACh EC80 antagonism; stronger effect = lower value; 43% of 1,700 active; shares compounds with M1 antag; calcium response (max-min fluorescence) at 10 µM; AID 677, 2007;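 active means calcium response below the same-plate mean of wells given acetylcholine alone at its 80%-effect dose, minus 3 SD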
mGluR4 antag – human mGluR4 response to M1 antagonist hits, M1 allosteric modulator project, cell-based, antagonist mode, secondary assay 1; shares compounds with M1 antag; CHO-mGluR4 calcium flux, Fluo-4 fluorescence, glutamate EC80; stronger effect = lower value; fluorescence response (max-min) at 10 µM; 0.9% of 1,700 active;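 active means fluorescence response below the plate's average for near-maximal glutamate wells, less 3 SD of those wells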;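 further: raw unnormalized fluorescence span taken in the window right after glutamate addition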
A number is an active result; n = inactive; x = no result shown. An excerpt weighted towards active compounds, which were near 9% of everything screened.

SMILES	mHtt clearance	M1 antag	AP complement	D1 mod	M1 agonist	M1 antag confirm	mGluR4 antag
Cc1ccc2[nH]c3c(c2c1)CN(C(=O)CN1CCSCC1)CC3	n	-3.1	n	n	n	n	n
CC1CCCCN1Cc1nc2c(c(=O)n(C)c(=O)n2C)n1Cc1cccc2ccccc12 (centres undefined)	x	n	n	n	n	x	x
CCOC(=O)c1cnc(-c2ccccc2)nc1N	n	-2.2	n	n	n	n	n
CN1CCN(C(=O)c2cc3nc(-c4ccc(F)cc4)cc(C(F)(F)F)n3n2)CC1	n	n	n	n	n	x	x
O=C(CN1CCN(c2ncccn2)CC1)N1CCN(C(c2ccccc2)c2ccccc2)CC1	x	n	n	n	n	x	x
CN1CCN(CCCNC(=O)c2cc3c(=O)n(C)c4ccccc4c3s2)CC1	n	-2.8	n	n	n	n	n
CC(C)COC(=O)N1CC(O)CC1C(=O)O (centres undefined)	x	n	n	n	n	x	x
Cc1cc2ncn(C(=O)c3c(-c4ccccc4Cl)noc3C)c2cc1C	x	-5.5	n	n	n	264	n
COc1cccc(NC(=O)c2nc3ncccn3n2)c1	n	n	n	n	n	x	x
COc1ccccc1OC(=O)c1cc(Cl)nc2ccccc12	n	x	x	x	x	x	x
Cc1ccc(S(=O)(=O)N2CCN(C3CCN(Cc4ccccc4)CC3)CC2)cc1	x	-15	n	n	n	292	n
CCOCCCNc1nc(=S)[nH]c2cc(OC)c(OC)cc12	n	-2.9	n	n	n	n	n
Cc1cc(C)nc(-n2nc(C)cc2Nc2ccccc2)n1	n	n	n	n	n	x	x
CN(CC(=O)N1CCCc2c1c(=O)oc1ccc(O)cc21)Cc1ccccc1	n	-6.5	n	n	n	467	n
O=S1(=O)C=CC(N2CCOCC2)C1 (centres undefined)	x	n	n	n	n	x	x
CCOc1ccc(N(CC(=O)NCC2CCCO2)C(=O)CCC(=O)Nc2ccccn2)cc1 (centres undefined)	n	x	x	x	x	x	x
CC(=O)Nc1cccc(NC(=O)CSc2nnc(Cc3cccn3C)n2CCc2ccccc2)c1	n	-1.9	n	n	n	n	n
C=CCOC(=O)Nc1c(C(=O)OC)[nH]c2ccc(Cl)cc12	n	n	n	n	n	x	x
O=[n+]1c2c(n([O-])c3cc(F)ccc31)CCCC2	n	n	n	n	n	x	x
CCOC(=O)/C(C(N)=NCCO)=C(/O)c1ccccc1	n	n	n	n	n	x	x
COc1ccc(N2CCN(C(=O)c3ccc(CNc4c(N5CCOCC5)c(=O)c4=O)cc3)CC2)cc1	x	n	n	n	n	x	x
Cc1oc2c(c1C(=O)NC(Cc1c[nH]c3ccccc13)C(=O)O)CCCC2 (centres undefined)	x	n	n	n	n	x	x
O=C(c1coc2ccccc2c1=O)N1CCN(c2cccc(C(F)(F)F)c2)CC1	x	-8.7	n	n	n	178	n
COC(=O)C1=C(C)N(C)C(C)=C(C(=O)OC)C1c1ccccn1	x	n	n	n	n	x	x
CCOC(=O)c1cc(C)n(-c2c(C)n(C)n(-c3ccccc3)c2=O)c1C	x	-4.5	n	n	n	430	n
SMILES	mHtt clearance	M1 antag	AP complement	D1 mod	M1 agonist	M1 antag confirm	mGluR4 antag
O=C1CC(O)(C(F)F)Oc2ccc3ccccc3c21 (centres undefined)	n	-2.6	n	n	n	n	n
COc1ccc(C)cc1NC(=O)c1cnc2scc(C)n2c1=O	x	n	n	n	n	x	x
CS(=O)(=O)N1CCc2cc(C(=O)OCC(=O)c3ccccc3)ccc21	x	n	n	n	n	x	x
Cc1ccccc1C(=O)N1CCC(C(=O)Nc2ccc(F)cc2)CC1	n	-4.3	n	n	n	n	n
CCOc1ccc(-n2cnnn2)cc1S(=O)(=O)N1CCCCC1	n	n	n	n	n	x	x
CCCOc1cccc(C2/C(=C(/O)c3ccncc3)C(=O)C(=O)N2CCCN(C)C)c1 (centres undefined)	x	n	n	n	n	x	x
COC(=O)c1cc2ccsc2n1Cc1nc(-c2ccc(Cl)cc2)oc1C	n	x	x	x	x	x	x
CC1(C)CC2CC(C)(CN2c2ncnc3ccccc23)C1 (centres undefined)	x	-2.2	n	n	n	n	n
Cc1nc(N2CCN(C(=O)c3ccco3)CC2)c2c3c(sc2n1)CCC3	x	-3.1	n	n	n	n	n
Cc1[nH]c2ccccc2c1[C@H]1[C@@H](CC#N)C1(C)C	n	x	x	x	x	x	x
Cc1csc2nc(CCNS(=O)(=O)c3ccc4c(c3)OCCO4)cn12	n	-2.6	n	n	n	n	n
COc1cccc(NC(=O)CSc2nnc(-c3cc(C)n(-c4ccccc4)c3C)o2)c1	x	-2.6	n	n	n	n	n
Cc1cc(CN2C(=O)c3ccccc3C2=O)no1	x	n	n	n	n	x	x
CCCc1[nH]nc2c1C(c1ccncc1)C(C#N)=C(N)O2 (centres undefined)	n	-3.7	n	n	n	n	n
Cc1cc(C)c(S(=O)(=O)N(C)CC(N)=O)c(C)c1	x	n	n	n	n	x	x
O=S(=O)(NCCn1ccc2ccccc21)c1ccccc1	n	x	x	x	x	x	x
O=C(CCN1CCC(c2ccccc2)C1)c1cccs1 (centres undefined)	x	-5.1	n	-4.7	n	n	n
Cc1cc(C)c(NC(=O)c2ccc(S(=O)(=O)N3CCOCC3)cc2)c(C)c1	x	n	n	n	n	x	x
Cc1ccc(-c2nnn(CC(=O)N3CCN(c4ccccc4)CC3)n2)o1	n	-4.2	n	n	n	n	n
CC(C)(C)c1[nH]nc2c1C(c1cccnc1)C(C#N)=C(N)O2 (centres undefined)	n	-4.1	n	n	n	n	163
COc1cccc(NC(=O)CSc2nncn2N)c1	n	n	x	n	n	x	x
COc1ccc(C2NC(=O)NC(O)(C(F)(F)F)C2C(=O)c2ccc(C)cc2)cc1 (centres undefined)	n	-6.3	n	n	n	93	n
COc1cccc(CSc2nc3sc(C)c(C)c3c(=O)n2Cc2ccco2)c1	n	n	n	n	n	x	x
Cn1cc(C(=O)NCCN2CCN(c3ccccc3F)CC2)c2c3ccccc3n(C)c2c1=O	x	-4.3	n	n	n	n	n
O=C(CN1CCCC1)N1CCCc2c1c(=O)oc1ccc(OCc3ccccc3)cc21	n	-2.5	n	n	n	384	n
CCOC(=O)N1CCC(NC(=O)CN2C(=O)C(CC)Oc3ccc(C)cc32)CC1 (centres undefined)	x	-5.7	n	n	n	n	n
